The test system of data set [1] is Plasmodium falciparum. As to the kind of experiment: Antimalarial activity against 4th to 5th gametocyte stage of Plasmodium falciparum 3D7elo1-pfs16-CBG99 assessed as inhibition of gametocyte viability by luciferase reporter gene assay. It is filed as functional, organism-based. The essentials: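 Stage IV–V gametocytes of luciferase-expressing 3D7elo1-pfs16-CBG99 strain (CBG99 under pfs16 promoter); luciferase activity as viability read-out. Viability = 100×(treated−blank)/(untreated−blank), blank = 100 nM epoxomicin-treated sample. Epoxomicin and dihydroartemisinin as positive controls. IC50 from nonlinear regression of dose–response; mean of three experiments in duplicate.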
In general terms: Reporter assays use an easily measured gene product as a stand-in for the process of interest.

The subject of data set [2] is Plasmodium berghei. As to the kind of experiment: Antimalarial activity against sporozoite stage of Plasmodium berghei ANKA infected in C57BL/6J mouse assessed as reduction in liver parasite load at 50 mg/kg/, po administered for 3 days measured after 48 hrs by qRT-PCR analysis relative to control. It is filed as functional. Also on record: scale not given: the % may be the effect or the level left. A digest of the protocol:
(§1)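 C57BL/6J mice, five per group, infected iv with luciferase-expressing P. berghei ANKA sporozoites. Compound given by oral gavage in DMSO + sunflower oil 24 h before, at, and 24 h after infection; controls got vehicle. Liver load measured 48 h post-infection by qRT-PCR of P. berghei 18S rRNA normalised to mouse Hprt, as % of controls; mean of two independent experiments.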
For orientation: Quantitative PCR measures a nucleic acid by following its amplification.

In data set [3] the test system is Plasmodium berghei. As to the kind of experiment: Antimalarial activity against sporozoite stage of Plasmodium berghei ANKA infected in C57BL/6J mouse assessed as reduction in liver parasite load at 100 mg/kg/, po administered for 3 days measured after 48 hrs by qRT-PCR analysis relative to control. It is filed as functional. Also on record: scale not given: the % may be the effect or the level left. A digest of the protocol: as §1

In data set [4] the test system is Plasmodium berghei. As to the kind of experiment: Antimalarial activity against sporozoite stage of Plasmodium berghei infected in human Huh7 cells assessed as inhibition of parasite infection pre-incubated for 24 hrs followed by parasite infection measured after 48 hrs by bioluminescence assay. Particulars: Huh-7. It is filed as functional, organism-based.
Data set [5] can be described thus: Selectivity ratio of IC50 for IV to V gametocyte stage of Plasmodium falciparum 3D7elo1-pfs16-CBG99 to IC50 for sporozoite stage of Plasmodium berghei infected in human Huh7. It is filed as functional, Huh-7.
Data set [6] relates to Plasmodium berghei. As to the kind of experiment: Antimalarial activity against sporozoite stage of Plasmodium berghei infected in human Huh7 cells assessed as remaining parasite infection at 5 uM pre-incubated for 24 hrs followed by parasite infection measured after 48 hrs by bioluminescence assay. Particulars: Huh-7.
Data set [7] is described as follows: Half life in human liver microsomes at 1 uM by LC-MS/MS analysis. It is filed as ADME. (Microsomes from liver hold many membrane-bound enzymes, among them those of drug oxidation.)
A further data set has as its system HepG2. As to the kind of experiment: Cytotoxicity against human HepG2 cells after 48 hrs by MTT assay. It is filed as cell-based. Particulars: HepG2, 48 h.
The subject of data set [8] is Plasmodium berghei. As to the kind of experiment: Antimalarial activity against Plasmodium berghei ANKA infected in C57Bl6 mouse at 10 mg/kg/day, po on days 3 to 5 by Thompson test. It is filed as functional.
Data set [9] has as its system Plasmodium berghei. As to the kind of experiment: Antimalarial activity against Plasmodium berghei ANKA infected in C57Bl6 mouse at 20 mg/kg/day, po on days 3 to 5 by Thompson test. It is filed as functional.
For data set [10], the system named is Plasmodium falciparum. As to the kind of experiment: Antimalarial activity against chloroquine-susceptible Plasmodium falciparum D6 after 48 hrs by [3H]hypoxanthine incorporation assay. It is filed as functional, organism-based. The essentials: (§2)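 P. falciparum D6 (Sierra I/UNC clone), W2 (Indochina I clone), TM91C235 (South-East Asian clone) cultured with compound; growth inhibition by [3H]hypoxanthine incorporation (modified Desjardins/Milhous method). Chloroquine, mefloquine, artemisinin as positive controls. IC50 in nM; technical triplicates, curve fits R2 0.96–1.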

The test system of data set [11] is Plasmodium falciparum. As to the kind of experiment: Antimalarial activity against mutidrug resistant Plasmodium falciparum TM91C235 after 48 hrs by [3H]hypoxanthine incorporation assay. It is filed as functional, organism-based. A digest of the protocol: as §2
The test system of data set [12] is Plasmodium falciparum. As to the kind of experiment: Antimalarial activity against chloroquine-resistant Plasmodium falciparum W2 after 48 hrs by [3H]hypoxanthine incorporation assay. It is filed as functional, organism-based. A digest of the protocol: as §2
The nature of data set [13]: Half life in mouse liver microsomes at 1 uM by LC-MS/MS analysis. It is filed as ADME.
Data set [14] is described as follows: Selectivity index, ratio of IC50 for human HepG2 cells to IC50 for chloroquine susceptible Plasmodium falciparum D6. Particulars: read-out: Ratio IC50. It is filed as toxicity, cell-based.
The test system of a further data set is Mus musculus. As to the kind of experiment: Toxicity in Plasmodium berghei ANKA infected C57Bl6 mouse at 160 mg/kg/day, po administered for 3 days measured 2 times a day for 31 days. It is filed as organism-based. Particulars: in vivo, 744 h.
The subject of data set [15] is Plasmodium berghei. As to the kind of experiment: Antimalarial activity against Plasmodium berghei ANKA infected in C57Bl6 mouse at 160 mg/kg/day, po measured on day 3 to 5 by Thompson test. It is filed as functional.
Data set [16] concerns Plasmodium berghei. As to the kind of experiment: Antimalarial activity against Plasmodium berghei ANKA infected in C57Bl6 mouse at 80 mg/kg/day, po measured on day 3 to 5 by Thompson test. It is filed as functional.
Data set [17] deals with Plasmodium berghei. As to the kind of experiment: Antimalarial activity against Plasmodium berghei ANKA infected in C57Bl6 mouse at 40 mg/kg/day, po on days 3 to 5 by Thompson test. It is filed as functional.
For data set [18], the system named is Plasmodium berghei. As to the kind of experiment: Antimalarial activity against Plasmodium berghei ANKA infected in po dosed C57Bl6 mouse administered on day 3 to 5 by Thompson test. It is filed as functional. The essentials:
(§3)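 Modified Thompson test: C57Bl6 female mice inoculated intraperitoneally on day 0 with 1×10^6 P. berghei ANKA-infected erythrocytes; compound suspended in 0.5% hydroxyethylcellulose–0.1% Tween 80, given orally once daily on days 3, 4 and 5 post infection. Parasitemia by Giemsa-stained thin tail-blood smears on days 0, 3, 6, 10, 13, 17, 20, 24, 27, 31. Cure = survival without parasitemia to day 31.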

Data set [19] in a line: Inhibition of beta hematin formation measured as hemin equivalent after 18 hrs. It is filed as physicochemical. The essentials:
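Hemin (16 mM in DMSO) mixed with compound at 0.125–5 mol equiv to hemin, plus water and 8 M acetate buffer pH 5.2, 25% DMSO final. Incubated 18 h at 37 °C. Pellet washed with DMSO, dissolved in 0.1 M NaOH, absorbance read at 405 nm (corrected at 670 nm) against a hemin calibration.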

The nature of data set [20]: Octanol-water partition coefficient, logP of the compound. It is filed as physicochemical.
The target of another data set is hERG (KCNH2) (Homo sapiens, UniProt Q12809). As to the kind of experiment: Inhibition of human ERG expressed in CHO cells at 5 uM by patch plate method. It is filed as cell-based. The note with it: CHO cells that express human ERG.
Sequence of hERG (KCNH2) (Q12809 whole entry): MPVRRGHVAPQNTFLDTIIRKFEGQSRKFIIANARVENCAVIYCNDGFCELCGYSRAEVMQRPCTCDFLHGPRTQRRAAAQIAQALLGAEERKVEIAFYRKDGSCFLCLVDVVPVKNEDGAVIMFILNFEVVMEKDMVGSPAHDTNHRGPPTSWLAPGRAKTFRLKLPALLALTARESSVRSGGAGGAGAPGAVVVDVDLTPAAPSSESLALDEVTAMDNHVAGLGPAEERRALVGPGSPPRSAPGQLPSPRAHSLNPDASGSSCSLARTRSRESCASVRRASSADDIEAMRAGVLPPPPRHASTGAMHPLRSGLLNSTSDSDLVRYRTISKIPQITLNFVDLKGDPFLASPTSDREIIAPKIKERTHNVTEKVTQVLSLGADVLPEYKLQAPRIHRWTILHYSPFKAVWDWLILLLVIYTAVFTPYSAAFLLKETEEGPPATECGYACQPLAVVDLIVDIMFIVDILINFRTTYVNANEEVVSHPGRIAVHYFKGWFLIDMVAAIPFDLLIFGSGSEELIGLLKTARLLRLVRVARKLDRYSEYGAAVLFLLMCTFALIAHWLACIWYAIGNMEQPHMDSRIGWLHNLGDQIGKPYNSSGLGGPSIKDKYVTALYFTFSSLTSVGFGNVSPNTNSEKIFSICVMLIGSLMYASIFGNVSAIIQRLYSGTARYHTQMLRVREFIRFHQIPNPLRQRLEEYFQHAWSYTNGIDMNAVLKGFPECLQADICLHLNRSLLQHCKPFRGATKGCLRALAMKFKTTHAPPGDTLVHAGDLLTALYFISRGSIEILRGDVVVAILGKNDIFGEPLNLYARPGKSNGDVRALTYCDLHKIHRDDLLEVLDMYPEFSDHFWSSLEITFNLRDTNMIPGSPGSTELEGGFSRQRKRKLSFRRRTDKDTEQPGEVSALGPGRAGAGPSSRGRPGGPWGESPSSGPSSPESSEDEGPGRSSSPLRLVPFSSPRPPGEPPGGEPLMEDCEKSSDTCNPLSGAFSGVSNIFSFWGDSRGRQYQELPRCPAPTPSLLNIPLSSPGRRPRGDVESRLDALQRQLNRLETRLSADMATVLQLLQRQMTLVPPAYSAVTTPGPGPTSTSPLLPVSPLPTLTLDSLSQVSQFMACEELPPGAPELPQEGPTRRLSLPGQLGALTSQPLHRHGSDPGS
In data set [21] the target is Voltage-gated inwardly rectifying potassium channel KCNH2 (Homo sapiens, UniProt Q12809). As to the kind of experiment: Inhibition of human ERG expressed in CHO cells by patch plate method. It is filed as cell-based.
Sequence of Voltage-gated inwardly rectifying potassium channel KCNH2 (Q12809 whole entry): as above
In data set [22] the test system is Salmonella typhimurium. As to the kind of experiment: Mutagenic activity in Salmonella typhimurium TA98 at 500 ug/ml by Ames test in absence of S9 fractions. The note with it: salmonella enterica subsp. enterica serovar typhimurium. It is filed as toxicity, organism-based. The essentials: (§4)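 Ames test in Salmonella typhimurium TA98 and TA100 at 500 μg/mL, with and without S9.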

Data set [23] has as its system Salmonella typhimurium. As to the kind of experiment: Mutagenic activity in Salmonella typhimurium TA100 at 500 ug/ml by Ames test in absence of S9 fractions. It is filed as toxicity, organism-based. The note with it: salmonella enterica subsp. enterica serovar typhimurium. A digest of the protocol: as §4
Data set [24] has as its system Salmonella typhimurium. As to the kind of experiment: Mutagenic activity in Salmonella typhimurium TA98 at 500 ug/ml by Ames test in presence of S9 fractions. It is filed as toxicity, organism-based, S9 Fraction. The note with it: salmonella enterica subsp. enterica serovar typhimurium. A digest of the protocol:
as §4

Data set [25] relates to Salmonella typhimurium. As to the kind of experiment: Mutagenic activity in Salmonella typhimurium TA100 at 500 ug/ml by Ames test in presence of S9 fractions. It is filed as toxicity, organism-based, S9 Fraction. Particulars: salmonella enterica subsp. enterica serovar typhimurium. A digest of the protocol:
as §4

For data set [26], the system named is Plasmodium berghei. As to the kind of experiment: Antimalarial activity against Plasmodium berghei ANKA infected in C57Bl6 mouse assessed as reduction of parasitemia at 20 mg/kg/day, po administered for day 3 to 5 measured on day 6 by Thompson test. It is filed as functional, organism-based. A digest of the protocol:
as §3

Data set [27] concerns Plasmodium berghei. As to the kind of experiment: Antimalarial activity against Plasmodium berghei ANKA infected in C57Bl6 mouse assessed as curative effect at 20 to 40 mg/kg/day, po administered for day 3 to 5 by Thompson test.

The source made the active and inactive calls.

The values below come from ChEMBL document CHEMBL3758104, “Reinvestigating Old Pharmacophores: Are 4-Aminoquinolines and Tetraoxanes Potential Two-Stage Antimalarials?” (J Med Chem, 2016).

Regarding `CCCNC(=O)CCC(C)[C@H]1CC[C@H]2[C@@H]3[C@H](OC(C)=O)C[C@@H]4CC5(CC[C@]4(C)[C@H]3C[C@H](OC(C)=O)[C@]12C)OOC1(CCCCC1)OO5` (some centres undefined), the IC50 in the data set on Plasmodium falciparum [1] came to 1.16 µM; in the data set with Plasmodium berghei [4] it was 0.33 µM. The Activity in the data set on Plasmodium berghei [2] is recorded as 60%; in the data set on Plasmodium berghei [3], 91%. Besides, in data set [5], the “Ratio IC50” value was found to be 3.5. The % infection at 5 µM in the data set with Plasmodium berghei [6] was determined as 0.55%.

Regarding `CC(CCNCC12CC3CC(CC(C3)C1)C2)Nc1ccnc2cc(Cl)ccc12` (centres undefined), the half-life at 1 µM in [7] and in data set [13] was 1 h each time. For the same compound, the IC50 in the data set on HepG2 is 3.04 µM; in the data set on Plasmodium falciparum [10], 0.01 µM; in the data set on Plasmodium falciparum [11], 0.01 µM; with Plasmodium falciparum [12], 0.01 µM; in [19], 1.84 equiv; in data set [21], above 5 µM. The IC50 with Plasmodium berghei [4] stood at 1 µM. The MST was 13 days in the data set with Plasmodium berghei [8]; 15.2 days in the data set on Plasmodium berghei [9]; above 31 days in the data set on Plasmodium berghei [15]; above 31 days in the data set on Plasmodium berghei [16]; 17.2 days in the data set on Plasmodium berghei [17]. Besides, the selectivity ratio in [14] was 305. For the same compound, the Activity result in the data set on Mus musculus was “Non-toxic”; in the data set on Plasmodium berghei [18] it was “Dose dependent effect”; in the data set on Salmonella typhimurium [22], “Non-toxic”; in the data set on Salmonella typhimurium [23] it was “Non-toxic”; in the data set on Salmonella typhimurium [24] it was “Non-toxic”; in the data set with Salmonella typhimurium [25], “Non-toxic”. Also, the MAC in the data set on Plasmodium berghei [18] was found to be 10 mg/kg/day. The compound further had an MCD in the data set on Plasmodium berghei [18] of 80 mg/kg/day. For the same compound, the logP in data set [20] worked out at 3.85. On hERG (KCNH2), the inhibition at 5 µM came out at 11.7%. Moreover, in the data set on Plasmodium berghei [26], the result was Active. Further, in the data set on Plasmodium berghei [27], the outcome was inactive. The % infection at 5 µM in the data set with Plasmodium berghei [6] worked out at 0.1%.

By half-life is commonly meant the time needed for the level to fall by half in the phase considered. As a reminder, the logP is the decadic logarithm of the partition coefficient of the neutral form, usually between octanol and water. Usually inhibition stands for the percentage by which the read-out fell short of the control.
